This note sets out measurements from ChEMBL document CHEMBL1155165, “SB-431542, a transforming growth factor beta inhibitor, impairs Trypanosoma cruzi infection in cardiomyocytes and parasite cycle completion” (2007).

SMILES strings stand for the structures. Activity calls are given as the source filed them. The rule behind the calls is not given here.

The test system of test [1] is Trypanosoma cruzi. The test can be described thus: Antitrypanosomal activity against Trypanosoma cruzi Y in mouse cardiomyocytes assessed as number of intracellular parasites per infected cell at 10 uM after 96 hrs postinfection by Giemsa staining. The test is classed as functional. An outline of the steps: (§1)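 Primary mouse embryo cardiomyocytes were seeded at 1 × 10^5 cells/well for 24 h at 37°C in 5% CO2. Cells were pretreated for 1 h with 10 μM inhibitor or vehicle, and treatment was kept throughout. They were infected with Y strain trypomastigotes at 10:1 parasite:host. At 24, 48, 72 and 96 h postinfection cells were Bouin-fixed and Giemsa-stained. Parasites per infected cell were counted over 400 cells on two coverslips. Mean ± SD of three experiments.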

A further test has as its system C32. Description: Inhibition of TGFbeta signaling in mink C32 cells at 10 uM by luciferase based assay. The test is classed as functional, cell-based. As to conditions: Neovison vison. The essentials:
(§2)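 C32 cells are Mv1Lu mink lung cells stably carrying a PAI promoter-luciferase reporter. Cells were plated at 1 × 10^5/well in 5% FCS and switched to 0.1% FCS after 3 h. They were stimulated with TGF-β1 2 ng/ml or live Y strain trypomastigotes, 1 × 10^6 to 4 × 10^6 parasites, with or without 10 μM inhibitor. Luciferase (RLU) was read after 20 h. Mean ± SD of three experiments.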

The test system of test [2] is Trypanosoma cruzi. The test can be described thus: Inhibition of invasion of Trypanosoma cruzi Y in mouse embryo cardiomyocytes assessed as pathogen infection at 10 uM for 1 hr measured at 4 hrs postinfection. The test is classed as functional, organism-based. The essentials: (§3)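 Mouse embryo cardiomyocytes were pretreated for 1 h with 10 μM inhibitor or left untreated. They were infected with Dm28c or Y strain trypomastigotes at 10:1 parasite:host. Cells were fixed at 4 h postinfection and Giemsa-stained. The percentage of infected cells was counted over 400 cells per slide on two coverslips. Control and treated cells were compared by t test.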

The test system of test [3] is Trypanosoma cruzi. The test can be described thus: Antitrypanosomal activity against Trypanosoma cruzi Y in mouse cardiomyocytes assessed as number of nontrypomastigote release at 10 uM after 96 hrs. In kind it is functional. An outline of the steps:
(§4)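 Cardiomyocytes were infected with Y strain trypomastigotes (10:1 parasite:host) and kept with or without 10 μM inhibitor throughout. Parasites released at 96 h postinfection were counted and reported as 10^4. Trypomastigotes were scored separately from nontrypomastigote forms (amastigotes plus epimastigote-like forms).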

The subject of test [4] is Trypanosoma cruzi. Description: Inhibition of Trypanosoma cruzi Dm28C infection-induced Smad2 phosphorylation in mouse embryo cardiomyocytes at 10 uM by immunoblot. The test is classed as functional, organism-based. The essentials: (§5)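 Mouse embryo cardiomyocytes were pretreated for 1 h with or without 10 μM inhibitor. They were then given 2 ng/ml TGF-β1 or T. cruzi Dm28c for 1 h. Cells were lysed in RIPA buffer, pH 8.0, and 20 μg lysate was run on 12% SDS-PAGE. Blots were probed for phospho-Smad2, with α-tubulin as loading control.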
A general note: In western blotting, separated proteins are transferred to a membrane and probed.

For the next test, the system named is Cardiomyocyte. The test can be described thus: Inhibition of TGF-beta-1-induced Smad2 phosphorylation in mouse embryo cardiomyocytes at 10 uM by immunoblot. The test is classed as functional, cell-based. An outline of the steps: as §5
The subject of test [5] is Trypanosoma cruzi. Description: Antitrypanosomal activity against Trypanosoma cruzi Y in mouse cardiomyocytes assessed as induction of parasite apoptosis at 10 uM after 72 hrs postinfection by TUNEL method. The test is classed as functional. An outline of the steps: (§6)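 Y strain-infected cardiomyocytes were kept with or without 10 μM inhibitor, grown on coverslips. They were fixed in 4% paraformaldehyde for 20 min at 4°C and permeabilized with 0.1% Triton X-100 in 0.1% sodium citrate for 2 min at 4°C. TUNEL labelling ran 60 min at 37°C, followed by DAPI counterstain. The percentage of TUNEL-positive parasites was scored at 72 and 96 h postinfection by epifluorescence.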

In test [6] the test system is Trypanosoma cruzi. The test can be described thus: Antitrypanosomal activity against Trypanosoma cruzi Y in mouse cardiomyocytes assessed as number of intracellular parasites per infected cell at 10 uM after 72 hrs postinfection by Giemsa staining. In kind it is functional. The essentials:
as §1

Test [7] deals with Trypanosoma cruzi. The test can be described thus: Antitrypanosomal activity against Trypanosoma cruzi Y in mouse cardiomyocytes assessed as reduction of intracellular amastigotes at 10 uM by Giemsa staining. In kind it is functional, organism-based. An outline of the steps: as §1
Test [8] relates to Trypanosoma cruzi. The test can be described thus: Inhibition of Trypanosoma cruzi Y infection-induced TGFbeta signaling in mink C32 cells at 10 uM by luciferase based assay. In kind it is functional, organism-based. An outline of the steps: as §2
Test [9] concerns Trypanosoma cruzi. Description: Inhibition of invasion of Trypanosoma cruzi Dm28C in mouse embryo cardiomyocytes assessed as pathogen infection at 10 uM for 1 hr measured at 4 hrs postinfection. In kind it is functional, organism-based. An outline of the steps: as §3
Test [10] has as its system Trypanosoma cruzi. The test can be described thus: Antitrypanosomal activity against Trypanosoma cruzi Y in mouse cardiomyocytes assessed as induction of parasite apoptosis at 10 uM after 96 hrs postinfection by TUNEL method. In kind it is functional. The essentials:
as §6

Test [11] concerns Trypanosoma cruzi. The test can be described thus: Antitrypanosomal activity against Trypanosoma cruzi Y in mouse cardiomyocytes assessed as number of intracellular parasites per infected cell at 10 uM after 24 hrs postinfection by Giemsa staining. The test is classed as functional. The essentials:
as §1

Test [12] relates to Trypanosoma cruzi. Description: Antitrypanosomal activity against Trypanosoma cruzi Y in mouse cardiomyocytes assessed as inhibition of trypomastigote release at 10 uM after 96 hrs. In kind it is functional, organism-based. The essentials: as §4
Test [13] concerns Trypanosoma cruzi. Description: Antitrypanosomal activity against Trypanosoma cruzi Y in mouse cardiomyocytes assessed as number of trypomastigote release at 10 uM after 96 hrs. In kind it is functional. The essentials:
as §4

Test [14] relates to Trypanosoma cruzi. The test can be described thus: Antitrypanosomal activity against Trypanosoma cruzi Y in mouse cardiomyocytes assessed as number of intracellular parasites per infected cell at 10 uM after 48 hrs postinfection by Giemsa staining. In kind it is functional. The essentials: as §1

Take `NC(=O)c1ccc(-c2nc(-c3ccccn3)c(-c3ccc4c(c3)OCO4)[nH]2)cc1` [SB-431542]: the Activity in the test with Trypanosoma cruzi [1] is 58; in the test on Trypanosoma cruzi [3] it was 53; in the test on Trypanosoma cruzi [5], 47.9%; in the test with Trypanosoma cruzi [6], 38; in the test with Trypanosoma cruzi [10], 26.5%; with Trypanosoma cruzi [11], 1.4. For the same compound, the Activity in the test with Trypanosoma cruzi [13] is recorded as 19; with Trypanosoma cruzi [14], 4.4. Besides, the outcome in the test on C32, in the test with Trypanosoma cruzi [2], in the test with Trypanosoma cruzi [4], with Cardiomyocyte, in the test with Trypanosoma cruzi [7] and with Trypanosoma cruzi [8] was Active. The result in the test on Trypanosoma cruzi [9] and in the test with Trypanosoma cruzi [12] was Active.
